Experimental data: ChEMBL document CHEMBL5653631, “A Potent and Selective ULK1 Inhibitor Suppresses Autophagy and Sensitizes Cancer Cells to Nutrient Stress” (iScience, 2018)
Each block holds one molecule with its values, some of them ahead of it.

Experiments:
[1] = molecular target: Tyrosine-protein kinase ABL2 (Homo sapiens) (UniProt P42684); experiment: Inhibition of human recombinant ABL2 at 500 nM in presence of ATP by radiometric assay relative to control
Method in brief: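 Panel of 327 recombinant human kinases in radiometric activity assays, each screened in duplicate at a single inhibitor concentration; percent activity remaining relative to vehicle control, percent inhibition taken as 100 minus activity remaining.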

[2] = molecular target: T1, Eukaryotic elongation factor 2 kinase (Homo sapiens) (UniProt O00418); experiment: Inhibition of human recombinant eEF2K at 500 nM in presence of ATP by radiometric assay relative to control
T1 sequence (whole entry): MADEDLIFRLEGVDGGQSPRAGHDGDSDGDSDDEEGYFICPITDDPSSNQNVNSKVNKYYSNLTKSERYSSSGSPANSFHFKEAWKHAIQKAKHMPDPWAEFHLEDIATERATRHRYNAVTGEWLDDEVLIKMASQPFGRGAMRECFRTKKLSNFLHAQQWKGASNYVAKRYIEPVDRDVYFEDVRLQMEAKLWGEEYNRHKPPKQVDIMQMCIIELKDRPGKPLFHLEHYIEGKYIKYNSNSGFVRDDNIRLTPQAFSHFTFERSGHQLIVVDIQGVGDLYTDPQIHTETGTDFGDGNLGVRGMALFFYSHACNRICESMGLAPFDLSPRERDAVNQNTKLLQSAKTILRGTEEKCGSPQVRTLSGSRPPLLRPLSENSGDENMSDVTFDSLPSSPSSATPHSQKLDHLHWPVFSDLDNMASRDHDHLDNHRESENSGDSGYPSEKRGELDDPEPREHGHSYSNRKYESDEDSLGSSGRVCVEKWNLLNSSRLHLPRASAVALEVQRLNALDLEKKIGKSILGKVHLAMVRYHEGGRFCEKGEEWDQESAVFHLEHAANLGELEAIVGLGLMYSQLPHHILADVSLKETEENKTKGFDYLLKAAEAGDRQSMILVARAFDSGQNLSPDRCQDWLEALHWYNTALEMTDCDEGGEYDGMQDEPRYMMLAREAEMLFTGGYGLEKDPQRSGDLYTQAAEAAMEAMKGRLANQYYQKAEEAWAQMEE

[3] = molecular target: T2, Mitogen-activated protein kinase 12 (Homo sapiens) (UniProt P53778); experiment: Inhibition of human recombinant p38gamma at 500 nM in presence of ATP by radiometric assay relative to control
T2 sequence (whole entry): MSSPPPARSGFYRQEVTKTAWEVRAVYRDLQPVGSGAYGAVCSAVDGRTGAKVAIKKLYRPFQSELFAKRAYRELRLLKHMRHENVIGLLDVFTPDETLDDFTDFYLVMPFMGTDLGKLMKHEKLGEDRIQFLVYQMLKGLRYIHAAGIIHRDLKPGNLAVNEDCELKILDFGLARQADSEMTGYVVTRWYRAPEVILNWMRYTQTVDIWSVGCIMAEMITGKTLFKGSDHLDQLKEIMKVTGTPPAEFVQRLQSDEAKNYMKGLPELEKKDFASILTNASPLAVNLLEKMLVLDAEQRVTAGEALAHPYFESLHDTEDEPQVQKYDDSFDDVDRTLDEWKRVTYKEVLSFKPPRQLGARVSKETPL

[4] = molecular target: Ribosomal protein S6 kinase alpha-6 (Homo sapiens) (UniProt Q9UK32); experiment: Inhibition of human recombinant RSK4 at 500 nM in presence of ATP by radiometric assay relative to control
[5] = molecular target: Serine/threonine-protein kinase MARK2 (Homo sapiens) (UniProt Q7KZI7); experiment: Inhibition of human recombinant MARK2 at 500 nM related to control ULK1
[6] = molecular target: T3, Cytoplasmic tyrosine-protein kinase BMX (Homo sapiens) (UniProt P51813); experiment: Inhibition of human recombinant BMX at 15 nM in presence of ATP by radiometric assay relative to control
T3 sequence (whole entry): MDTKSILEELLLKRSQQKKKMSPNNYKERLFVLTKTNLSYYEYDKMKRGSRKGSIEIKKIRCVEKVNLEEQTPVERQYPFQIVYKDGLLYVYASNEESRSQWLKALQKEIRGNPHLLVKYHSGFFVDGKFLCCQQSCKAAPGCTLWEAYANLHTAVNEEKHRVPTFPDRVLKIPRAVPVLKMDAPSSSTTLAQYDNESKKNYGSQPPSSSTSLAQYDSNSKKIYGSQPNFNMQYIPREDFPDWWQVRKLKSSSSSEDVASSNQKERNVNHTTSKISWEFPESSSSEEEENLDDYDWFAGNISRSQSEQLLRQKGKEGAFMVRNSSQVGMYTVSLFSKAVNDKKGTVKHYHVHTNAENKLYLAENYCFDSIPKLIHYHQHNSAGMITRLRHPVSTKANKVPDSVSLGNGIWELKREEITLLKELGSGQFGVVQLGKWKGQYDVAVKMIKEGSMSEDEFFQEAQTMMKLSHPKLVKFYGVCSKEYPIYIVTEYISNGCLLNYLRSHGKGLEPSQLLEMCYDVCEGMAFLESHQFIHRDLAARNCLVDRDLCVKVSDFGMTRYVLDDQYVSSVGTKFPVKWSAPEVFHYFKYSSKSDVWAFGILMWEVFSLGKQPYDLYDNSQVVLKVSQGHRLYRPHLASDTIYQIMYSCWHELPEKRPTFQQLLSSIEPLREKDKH
Method in brief: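 Part of a radiometric in vitro activity panel of 327 recombinant human kinases. Each kinase was tested in duplicate at one inhibitor concentration. Activity remaining was expressed as a percentage of the vehicle control, and percent inhibition was taken as 100 minus that value.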

[7] = molecular target: Rhodopsin kinase GRK7 (Homo sapiens) (UniProt Q8WTQ7); experiment: Inhibition of human recombinant GPRK7 at 15 nM related to control ULK1
[8] = molecular target: T4, TGF-beta receptor type-1 (Homo sapiens) (UniProt P36897); experiment: Inhibition of human recombinant TGFbR1 at 40 nM in presence of ATP by radiometric assay relative to control
T4 sequence (whole entry): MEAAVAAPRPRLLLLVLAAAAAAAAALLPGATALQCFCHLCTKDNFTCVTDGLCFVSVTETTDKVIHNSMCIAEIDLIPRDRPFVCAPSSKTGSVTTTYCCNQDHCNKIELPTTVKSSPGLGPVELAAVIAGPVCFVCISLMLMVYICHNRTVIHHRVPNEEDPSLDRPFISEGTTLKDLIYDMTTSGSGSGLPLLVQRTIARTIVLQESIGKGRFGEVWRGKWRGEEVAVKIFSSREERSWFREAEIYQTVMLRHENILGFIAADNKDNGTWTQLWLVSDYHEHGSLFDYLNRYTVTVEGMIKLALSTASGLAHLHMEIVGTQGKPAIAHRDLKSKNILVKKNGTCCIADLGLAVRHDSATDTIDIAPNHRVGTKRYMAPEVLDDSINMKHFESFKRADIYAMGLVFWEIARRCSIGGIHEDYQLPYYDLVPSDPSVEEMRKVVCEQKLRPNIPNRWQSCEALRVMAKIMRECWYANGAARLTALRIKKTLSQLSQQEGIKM

[9] = molecular target: G protein-coupled receptor kinase 5 (Homo sapiens) (UniProt P34947); experiment: Inhibition of human recombinant GPRK5 at 40 nM related to control ULK1
Sequence of G protein-coupled receptor kinase 5 (Homo sapiens) (P34947 whole entry, looked up): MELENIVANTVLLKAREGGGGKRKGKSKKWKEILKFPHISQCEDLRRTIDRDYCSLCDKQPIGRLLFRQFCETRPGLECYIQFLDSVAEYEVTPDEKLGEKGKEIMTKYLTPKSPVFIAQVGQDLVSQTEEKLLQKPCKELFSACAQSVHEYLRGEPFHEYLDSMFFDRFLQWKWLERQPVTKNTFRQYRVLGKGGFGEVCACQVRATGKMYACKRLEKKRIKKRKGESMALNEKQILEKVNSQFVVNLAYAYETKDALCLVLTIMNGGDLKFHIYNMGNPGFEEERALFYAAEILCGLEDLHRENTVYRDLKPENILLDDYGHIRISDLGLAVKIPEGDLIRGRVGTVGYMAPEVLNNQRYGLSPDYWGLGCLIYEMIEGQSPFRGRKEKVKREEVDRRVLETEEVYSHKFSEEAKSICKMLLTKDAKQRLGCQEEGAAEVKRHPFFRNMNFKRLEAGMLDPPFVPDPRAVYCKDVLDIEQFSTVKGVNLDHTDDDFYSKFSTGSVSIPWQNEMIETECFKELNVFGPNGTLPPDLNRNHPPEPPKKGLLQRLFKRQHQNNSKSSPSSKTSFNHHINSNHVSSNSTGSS

Sequence of Ribosomal protein S6 kinase alpha-6 (Homo sapiens) (Q9UK32 whole entry): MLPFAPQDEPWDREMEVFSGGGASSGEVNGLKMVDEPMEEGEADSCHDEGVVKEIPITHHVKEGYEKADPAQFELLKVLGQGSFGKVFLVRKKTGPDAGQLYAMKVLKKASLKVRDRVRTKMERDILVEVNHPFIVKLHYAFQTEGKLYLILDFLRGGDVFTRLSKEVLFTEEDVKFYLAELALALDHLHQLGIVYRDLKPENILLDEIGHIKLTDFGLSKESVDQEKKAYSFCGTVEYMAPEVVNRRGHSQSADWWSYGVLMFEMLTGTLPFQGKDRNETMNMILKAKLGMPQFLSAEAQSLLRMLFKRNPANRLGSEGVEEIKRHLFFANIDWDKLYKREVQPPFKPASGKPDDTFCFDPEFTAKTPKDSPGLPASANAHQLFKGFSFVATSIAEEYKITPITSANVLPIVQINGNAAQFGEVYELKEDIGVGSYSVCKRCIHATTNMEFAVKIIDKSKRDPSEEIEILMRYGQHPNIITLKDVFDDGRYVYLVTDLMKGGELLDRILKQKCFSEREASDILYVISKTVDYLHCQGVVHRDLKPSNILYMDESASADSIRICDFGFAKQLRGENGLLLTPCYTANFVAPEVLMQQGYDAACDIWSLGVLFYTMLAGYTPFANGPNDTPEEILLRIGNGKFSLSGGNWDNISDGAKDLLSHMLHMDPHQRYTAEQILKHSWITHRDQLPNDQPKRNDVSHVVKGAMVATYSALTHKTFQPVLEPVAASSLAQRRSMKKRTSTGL
Sequence of Rhodopsin kinase GRK7 (Homo sapiens) (Q8WTQ7 whole entry, looked up): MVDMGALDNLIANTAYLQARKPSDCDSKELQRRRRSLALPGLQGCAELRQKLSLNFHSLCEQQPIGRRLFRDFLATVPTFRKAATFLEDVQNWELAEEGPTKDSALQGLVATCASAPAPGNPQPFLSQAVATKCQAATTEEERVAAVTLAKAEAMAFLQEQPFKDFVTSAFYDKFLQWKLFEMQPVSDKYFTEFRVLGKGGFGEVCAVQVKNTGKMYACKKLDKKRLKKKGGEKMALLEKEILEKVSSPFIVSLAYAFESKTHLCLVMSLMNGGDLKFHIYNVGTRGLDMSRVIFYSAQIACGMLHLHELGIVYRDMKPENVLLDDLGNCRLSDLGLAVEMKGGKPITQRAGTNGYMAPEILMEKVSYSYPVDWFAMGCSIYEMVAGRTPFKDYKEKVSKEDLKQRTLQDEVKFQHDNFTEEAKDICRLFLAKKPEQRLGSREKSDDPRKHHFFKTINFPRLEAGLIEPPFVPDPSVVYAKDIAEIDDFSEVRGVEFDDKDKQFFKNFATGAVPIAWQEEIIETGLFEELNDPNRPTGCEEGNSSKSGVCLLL
Sequence of Tyrosine-protein kinase ABL2 (Homo sapiens) (P42684 whole entry): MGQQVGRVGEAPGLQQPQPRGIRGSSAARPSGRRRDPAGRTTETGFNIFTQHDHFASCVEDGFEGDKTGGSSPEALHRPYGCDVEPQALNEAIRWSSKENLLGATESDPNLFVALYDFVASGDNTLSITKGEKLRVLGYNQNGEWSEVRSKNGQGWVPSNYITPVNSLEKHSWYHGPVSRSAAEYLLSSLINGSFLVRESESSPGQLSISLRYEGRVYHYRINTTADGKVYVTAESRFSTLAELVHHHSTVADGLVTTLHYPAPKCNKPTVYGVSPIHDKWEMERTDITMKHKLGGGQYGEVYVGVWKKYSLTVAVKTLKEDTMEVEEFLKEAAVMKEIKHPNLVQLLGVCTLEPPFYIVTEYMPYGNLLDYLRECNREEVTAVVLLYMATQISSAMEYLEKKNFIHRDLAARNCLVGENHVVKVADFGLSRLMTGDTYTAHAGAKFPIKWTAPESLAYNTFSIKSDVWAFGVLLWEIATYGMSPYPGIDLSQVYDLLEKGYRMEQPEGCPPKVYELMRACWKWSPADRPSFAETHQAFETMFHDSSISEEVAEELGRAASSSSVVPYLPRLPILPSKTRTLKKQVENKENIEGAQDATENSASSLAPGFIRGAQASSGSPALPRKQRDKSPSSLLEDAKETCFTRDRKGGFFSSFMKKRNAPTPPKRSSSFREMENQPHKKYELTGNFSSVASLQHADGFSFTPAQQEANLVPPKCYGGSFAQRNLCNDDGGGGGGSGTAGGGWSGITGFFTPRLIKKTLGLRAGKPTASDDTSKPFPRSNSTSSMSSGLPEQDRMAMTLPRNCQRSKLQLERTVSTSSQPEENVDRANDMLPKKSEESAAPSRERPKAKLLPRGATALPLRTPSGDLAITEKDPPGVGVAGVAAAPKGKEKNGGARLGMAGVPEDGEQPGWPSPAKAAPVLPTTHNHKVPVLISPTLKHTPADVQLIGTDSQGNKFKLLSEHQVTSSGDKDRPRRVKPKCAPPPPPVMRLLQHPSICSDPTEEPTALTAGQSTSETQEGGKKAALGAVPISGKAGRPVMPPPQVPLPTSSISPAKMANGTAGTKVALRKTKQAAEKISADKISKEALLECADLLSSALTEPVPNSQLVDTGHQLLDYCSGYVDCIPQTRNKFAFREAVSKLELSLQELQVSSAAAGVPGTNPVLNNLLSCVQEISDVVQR
Sequence of Serine/threonine-protein kinase MARK2 (Homo sapiens) (Q7KZI7 whole entry): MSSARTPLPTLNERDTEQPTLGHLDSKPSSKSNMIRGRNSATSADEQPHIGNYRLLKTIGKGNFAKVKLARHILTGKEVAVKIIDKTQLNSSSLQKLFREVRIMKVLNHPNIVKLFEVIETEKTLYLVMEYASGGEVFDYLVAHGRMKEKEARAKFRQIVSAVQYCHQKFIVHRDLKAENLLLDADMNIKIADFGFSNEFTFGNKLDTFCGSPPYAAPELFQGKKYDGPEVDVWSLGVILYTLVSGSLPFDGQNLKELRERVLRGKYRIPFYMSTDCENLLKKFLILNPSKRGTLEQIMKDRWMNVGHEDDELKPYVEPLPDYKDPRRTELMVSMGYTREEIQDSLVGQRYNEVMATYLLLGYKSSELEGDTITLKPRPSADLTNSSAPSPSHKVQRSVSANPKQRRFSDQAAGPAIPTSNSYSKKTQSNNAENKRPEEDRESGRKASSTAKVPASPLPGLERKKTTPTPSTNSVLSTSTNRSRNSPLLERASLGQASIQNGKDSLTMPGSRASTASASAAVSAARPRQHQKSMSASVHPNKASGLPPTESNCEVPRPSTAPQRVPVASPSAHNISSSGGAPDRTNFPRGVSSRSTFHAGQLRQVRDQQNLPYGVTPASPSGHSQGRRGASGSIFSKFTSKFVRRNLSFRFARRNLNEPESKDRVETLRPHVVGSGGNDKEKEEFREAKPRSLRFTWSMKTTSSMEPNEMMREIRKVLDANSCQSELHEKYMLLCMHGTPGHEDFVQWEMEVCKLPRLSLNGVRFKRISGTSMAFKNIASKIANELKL

inhibition [1]: 21%
inhibition [2]: 14%
inhibition [3]: 0%
inhibition [4]: 33%
fold change (FC) [5]: 0.68
SMILES: CNC(=O)c1ccccc1Oc1nc(Nc2cc(OC)c(OC)c(OC)c2)ncc1Br

inhibition [6]: 6%
fold change (FC) [7]: 0
SMILES: CC(C)[C@H](NC(=O)c1cc(-c2cnn3cc(-c4ccc(OCCN5CCCCC5)cc4)cnc23)cs1)C(F)(F)F

inhibition [8]: 0%
fold change (FC) [9]: 0.01
SMILES: O=C(N[C@@H](C1CC1)C(F)(F)F)c1cc(-c2cnn3cc(-c4ccc(F)cc4)cnc23)cs1
